Assay outcomes as filed in PubChem.
An excerpt weighted towards active compounds, which were near 3.7% of everything screened.
KCNQ1 act: potentiates or activates the human KCNQ1 potassium channel; CHO-K1 KCNQ1, thallium flux FluxOR fluorescence; active compounds read high; 0.35% of 310,000 active; AID 2648; P51787; B-score at 10 µM;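 active = fluorescence ratio B-score, a plate-corrected score, at least three library SD, with initial intensity B-score within 5 SD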
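System: Stable KCNQ1 CHO-K1 line | Incubation: 90 min dye loading and 20 min compound exposure, both at room temperature | Measure: Ratio B score | Medium: Assay buffer for compound exposure, DMSO matched across wells | Compound dosing: Single-concentration screen | Probe or stimulus: K+/Tl+ depolarizing stimulus | Measured by: Kinetic FluxOR fluorescence, 10 s baseline plus 110 s post-stimulus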
Kir21 block: Kir2.1 (mouse) channel inhibition; P35561; B-score at 10 µM; HEK293-Kir2.1, FluxOR thallium flux fluorescence; active compounds read low; 0.85% of 310,000 active;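 active = fluorescence ratio B-score at or below minus 3 SD of library scores, with starting-brightness B-score within 2 SD, cut at about -4.2 in these data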;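 note: channel flux triggered by added potassium and thallium sulfate stimulus; B-score of peak minus minimum fluorescence over baseline after thallium stimulus; more negative B-score means stronger Kir2.1 block with less thallium influx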
Target sequence (P35561 whole entry, looked up): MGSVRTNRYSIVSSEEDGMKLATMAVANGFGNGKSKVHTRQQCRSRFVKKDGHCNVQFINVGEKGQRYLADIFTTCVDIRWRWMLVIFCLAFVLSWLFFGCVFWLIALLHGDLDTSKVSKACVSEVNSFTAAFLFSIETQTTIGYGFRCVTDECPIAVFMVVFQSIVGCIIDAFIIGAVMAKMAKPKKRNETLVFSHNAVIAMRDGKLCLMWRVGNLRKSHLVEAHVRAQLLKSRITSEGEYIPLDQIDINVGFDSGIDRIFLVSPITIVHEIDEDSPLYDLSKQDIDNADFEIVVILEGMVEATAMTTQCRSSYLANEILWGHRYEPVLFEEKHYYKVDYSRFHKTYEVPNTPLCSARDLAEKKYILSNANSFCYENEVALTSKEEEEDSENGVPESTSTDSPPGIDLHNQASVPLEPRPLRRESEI
KCNK9 block: blocks the human KCNK9 two-pore domain potassium channel. B-score at 10 µM. Q9NPC2. HEK293 KCNK9, FluxOR thallium flux fluorescence; active compounds read low. 1.2% of 310,000 active;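 active = ratio B-score over 3 SD below the library mean, with starting fluorescence within 5 SD of its mean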;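 note: negative B-score means less thallium flux so channel inhibition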
hERG protect: compounds protecting human hERG from proarrhythmic drug block | CHO-hERG, FluxOR thallium flux, dofetilide IC70 present | activation (rescue from dofetilide block), less the hit threshold, % at 10 µM | Q12809 | 0.51% of 310,000 active;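 active = activation above the mean of controls blocked by dofetilide plus 5 SD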;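 note: thallium influx through hERG after potassium depolarization seen as dye fluorescence rise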
KCNQ1 block: blocks the human KCNQ1 potassium channel; AID 2642; B-score at 10 µM; P51787; CHO-K1 KCNQ1, FluxOR thallium flux fluorescence; active compounds read high; 1.3% of 310,000 active;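 active = compounds whose thallium flux B-score, printed positive for inhibition, exceeds three library SD while starting fluorescence stays within three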;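 note: channel opened by potassium depolarization with thallium stimulus after 20 min compound exposure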
KCNK3 block: human KCNK3 channel inhibition, primary screen | AID 602410 | O14649 | 0.84% of 340,000 active | B-score at 10 µM | CHO-KCNK3 thallium flux, FluxOR fluorescence; active compounds read low;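 active = B-score under library mean minus 4 SD, starting fluorescence ratio at most library mean plus 5 SD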;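 note: more negative B-score means stronger inhibition of thallium flux through KCNK3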
KCNK9 inh conf: confirmation of human KCNK9 potassium channel inhibitors; shares compounds with KCNK9 block; HEK293 KCNK9 cells, FluxOR thallium flux fluorescence; inhibition, % at 10 µM; 43% of 4,900 active;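 active = thallium signal inhibited by more than 5 SD of the compound-free buffer control wells, on both duplicate plates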
Kir2-1 spec: selectivity of KCNK9 modulators against mouse Kir2.1. Kir2.1 cells, FluxOR thallium flux fluorescence. 4% of 4,900 active. inhibition, % at 10 µM. shares compounds with KCNK9 block;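 active = thallium signal drop more than 5 SD beyond the mean of the no-compound control wells, seen in both duplicate plates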;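 note: signal is fluorescence rise after thallium addition divided by baseline fluorescence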
KCNK9 uninduced: second counter-screen for KCNK9 modulators: effect in non-induced cells; inhibition, % at 10 µM; shares compounds with KCNK9 block; non-induced KCNK9-HEK293, FluxOR thallium flux; 40% of 4,900 active;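 active = thallium signal drop beyond 5 SD of the untreated control mean, on both duplicate plates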
Hits are given with their value; n = inactive; x = not tested or not shown.

SMILES	KCNQ1 act	Kir21 block	KCNK9 block	hERG protect	KCNQ1 block	KCNK3 block	KCNK9 inh conf	Kir2-1 spec	KCNK9 uninduced
O=C(COc1ccc2c3c(c(=O)oc2c1)CCC3)N[C@@H](CSCc1ccccc1)C(=O)O	n	n	n	n	n	n	x	x	x
Cc1cc(=O)[nH]c(SCC(=O)Nc2ccccc2[N+](=O)[O-])n1	n	n	n	n	n	n	x	x	x
COc1ccc(C(=O)CCC(=O)N2CCN(c3cc(C)ccc3C)CC2)cc1	n	n	n	n	n	n	n	n	n
O=C(N/N=C\c1ccc(Cl)cc1)c1sccc1-n1cccc1	n	n	n	n	n	n	x	x	x
COc1cc(/C=C2\C(=N)N3N=C(S(C)(=O)=O)SC3=NC2=O)cc(OC)c1OCCOc1cccc(C)c1	n	n	n	n	n	n	n	n	n
CCN(CC(=O)NCc1cccs1)C(=O)c1ccc(NS(=O)(=O)c2cccc([N+](=O)[O-])c2)cc1	n	n	n	n	n	n	x	x	x
CCc1cc(C(c2ccc(OC)c(OC)c2)N2CCOCC2)c(NC(=O)c2ccccc2)s1 (stereo not given)	n	n	n	n	n	n	n	n	n
CCCCn1c(=O)c(C(=O)N/N=C/c2ccc(F)cc2)c(O)c2ccccc21	n	n	n	n	n	x	x	x	x
COc1cccc(CN(C)c2nc(-c3cccs3)nc3ccccc23)c1	n	n	-9.2	n	n	n	54%	n	41%
CC(OC(=O)c1ccco1)C(=O)Nc1ccc(C(F)(F)F)cc1 (stereo not given)	x	x	x	x	x	n	x	x	x
C=CCn1c(CNC(=O)c2ccccc2F)nnc1SCC(=O)N1CCOCC1	n	n	n	n	n	n	x	x	x
CN(C)S(=O)(=O)c1cccc(NC(=O)C(c2ccccc2)c2ccccc2)c1	n	n	n	n	n	n	x	x	x
N#Cc1cnn(-c2ccccc2)c1NC(=O)c1ccccc1F	x	x	x	x	x	n	x	x	x
CCC(=O)N(CCC(c1ccco1)C(C)C)Cc1ccccc1 (stereo not given)	n	-6.1	-11	n	n	n	n	n	34%
OCC1(CCc2ccccc2)CCN(Cc2ccc(OC(F)F)cc2)CC1	n	n	n	n	n	n	x	x	x
Cc1ccc(C(=O)COC(=O)C2C3C=CC(C3)C2C(=O)OCC(=O)c2ccc(C)c(C)c2)cc1C (stereo not given)	n	n	n	n	n	n	n	n	n
N#CC1=C(N)N(c2ccccc2)C(c2ccco2)C1(C#N)C#N (stereo not given)	n	n	n	n	n	n	x	x	x
O=S(=O)(Nc1cccc(S(=O)(=O)N2CCCC2)c1)c1cccc(Br)c1	x	x	x	x	x	n	x	x	x
CC(C)C(=O)NC(=S)N(Cc1ccccc1)Cc1ccccc1	n	n	n	n	n	n	x	x	x
COc1ccc(/C=N/n2c(N)nc(-c3ccccc3)c2-c2ccccc2)cc1	n	n	n	n	n	n	n	n	n
COc1ccc(OC)c(-n2c(SCC(=O)Nc3cccc(S(N)(=O)=O)c3)nc3ccccc3c2=O)c1	n	n	-13	n	n	n	56%	n	34%
CC(=NNC(=O)C(C)SC(C)C(=O)NN=C(C)c1cccnc1)c1cccnc1 (stereo not given)	x	x	x	x	x	n	x	x	x
O=C(NCC(c1ccco1)N1CCN(c2ccc(F)cc2)CC1)C1CCCCC1 (stereo not given)	n	n	-13.7	n	n	n	43.5%	n	38.5%
CCOC(=O)C1=C(C)N(C)C(C)=C(C(=O)OCC)C1c1ccc(Cl)cc1	n	n	n	n	n	n	x	x	x
Cc1nc(C)c(C(=O)N2CCCC(C(=O)c3ccc4ccccc4c3)C2)s1 (stereo not given)	n	n	n	n	n	n	x	x	x
SMILES	KCNQ1 act	Kir21 block	KCNK9 block	hERG protect	KCNQ1 block	KCNK3 block	KCNK9 inh conf	Kir2-1 spec	KCNK9 uninduced
Cc1nn(C)c(C)c1NS(=O)(=O)c1ccccc1Cl	x	x	x	x	x	n	x	x	x
Clc1ccc(/C=C\c2nccc3c2[nH]c2ccccc23)cc1	n	n	n	n	n	n	x	x	x
CC(=O)Cn1c(CN2CCN(C(=O)c3ccco3)CC2)nc2c1c(=O)n(C)c(=O)n2C	n	n	n	n	n	n	x	x	x
COc1cccc(C(=O)Nn2c(-c3cccs3)nc3ccccc3c2=O)c1OC	n	n	n	n	n	n	x	x	x
O=C(Nc1ccc(Cl)c(Cl)c1)C1CCN(C(=O)c2ccco2)CC1	n	n	n	n	n	n	x	x	x
CCOCC(=O)Nc1ccccc1C(=O)OCC	n	n	n	n	n	n	x	x	x
O=C(NCc1ccccc1)/C(=C/c1ccc(OC(F)F)cc1)c1ccccc1	n	n	-11	n	n	n	40%	n	50%
O=C(N/N=C/c1cn(-c2ccccc2)nc1-c1cc2ccccc2o1)c1ccncc1	n	n	n	n	n	n	x	x	x
Cc1ccc(S(=O)(=O)Nc2ccccc2C=Nc2cccc(C)c2C)cc1	n	n	n	n	n	n	x	x	x
CCN(C(=O)COC(=O)/C=C/c1ccc2c(c1)OCO2)c1c(N)n(Cc2ccccc2)c(=O)[nH]c1=O	x	x	x	x	x	n	x	x	x
CN(Cc1c(F)cccc1Cl)C(=O)c1cc2ccccc2o1	n	n	n	n	n	n	x	x	x
Fc1ccccc1C1c2cccn2CCN1C(=S)Nc1cccc(Br)c1 (stereo not given)	n	n	-11	n	n	n	36%	n	48%
Cc1ccc(/C=C/C(=O)N2CCC(Cc3ccccc3)CC2)cc1	n	n	n	n	n	n	n	n	26%
C[C@@H](NCCCn1ccc(NC(=O)OCc2ccccc2)nc1=O)c1cccc2ccccc12	x	x	x	x	x	n	x	x	x
CCOc1ccc2[nH]c3c(=O)n(CCC4=CCCCC4)cnc3c2c1	n	n	n	n	n	n	n	n	n
CSc1nsc(SCC(=O)Nc2ccccc2C(=O)O)n1	n	n	n	n	n	n	x	x	x
NC(=O)CC(NC(=O)Cc1ccc(Br)cc1)c1ccc(N2CCC(N3CCCCC3)CC2)c([N+](=O)[O-])c1 (stereo not given)	n	n	n	n	n	n	x	x	x
